# Laboratory results published in publication PMC6424611 (Journal of molecular biology, 2019).
# pKd: −log10 of the molar value. Where no end group is shown, it is not given here. The star is where a group is joined. Biotin = O=C1N[C@H]2[C@H](CS[C@H]2CCCCC(=O)*)N1; TTDS = NCCCOCCOCCOCCCNC(=O)CCC(=O)*
# Assays:
# GORASP1 PDZ = assay: holdup assay; format: binding, human; settings: ~4 μM PDZ
# How it was run: (§1)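 Automated holdup against N-terminally biotinylated (TTDS linker) RSK1 725–735 peptides, unphosphorylated and phosphorylated, in triplicate. PDZome v2 clones were codon-optimized and expressed in E. coli, with soluble lysate adjusted to ~4 μM. BI is the PDZ fraction depleted from the fluid phase.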
# ARHGEF12 PDZ = target: T1, ARHGEF12 PDZ (Homo sapiens, UniProt Q9NZN5); assay: holdup assay; format: binding; settings: ~4 μM PDZ
# T1 sequence (Q9NZN5 72-151 limits assumed): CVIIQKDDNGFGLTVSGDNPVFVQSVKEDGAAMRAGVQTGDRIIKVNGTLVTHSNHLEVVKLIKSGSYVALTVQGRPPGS
# How it was run: as §1
# PPP1R9A PDZ = assay: holdup assay; format: binding, human; settings: ~4 μM PDZ
# How it was run: as §1
# SNTB1 PDZ = target: T2, SNTB1 PDZ (Homo sapiens, UniProt Q13884); assay: holdup assay; format: binding; settings: ~4 μM PDZ
# T2 sequence (Q13884 112-195 limits assumed): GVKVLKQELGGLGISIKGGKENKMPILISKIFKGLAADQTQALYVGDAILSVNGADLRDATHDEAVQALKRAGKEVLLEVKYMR
# How it was run: as §1
# MAGI1-2 PDZ = MAGI1-2 PDZ (Homo sapiens, UniProt Q96QZ7); assay: holdup assay; format: binding; settings: ~4 μM PDZ
# How it was run: as §1
# PDZRN3-1 PDZ = target: T3, PDZRN3-1 PDZ (Homo sapiens, UniProt Q9UPQ7); assay: holdup assay; format: binding; settings: ~4 μM PDZ
# T3 sequence (Q9UPQ7 249-339 limits assumed): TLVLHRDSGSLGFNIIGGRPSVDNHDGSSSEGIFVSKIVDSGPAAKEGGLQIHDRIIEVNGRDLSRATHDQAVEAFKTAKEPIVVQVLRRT
# How it was run: as §1
# SYNJ2BP PDZ = target: T4, SYNJ2BP PDZ (Homo sapiens, UniProt P57105); assay: holdup assay; format: binding; settings: ~4 μM PDZ
# T4 sequence (P57105 13-100 limits assumed): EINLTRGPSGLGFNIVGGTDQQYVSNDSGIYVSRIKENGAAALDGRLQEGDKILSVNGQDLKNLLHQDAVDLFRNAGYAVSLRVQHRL
# How it was run: as §1
# GRASP PDZ = assay: holdup assay; format: binding, human; settings: ~4 μM PDZ
# How it was run: as §1
# MAST2 PDZ = target: T5, MAST2 PDZ (Homo sapiens, UniProt Q6P0Q8); assay: holdup assay; format: binding; settings: fraction of PDZ depleted; ~4 μM PDZ; biotinylated RSK1_725–735; triplicates
# T5 sequence (Q6P0Q8 1104-1192 limits assumed): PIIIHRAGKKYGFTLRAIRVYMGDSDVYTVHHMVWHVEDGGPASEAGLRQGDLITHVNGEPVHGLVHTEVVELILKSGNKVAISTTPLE
# How it was run: as §1
# MAGI3-2 PDZ = assay: holdup assay; format: binding, human; settings: fraction of PDZ depleted; ~4 μM PDZ; biotinylated RSK1_725–735; triplicates
# How it was run: (§2)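 Automated holdup in triplicate measured biotinylated (N-terminal TTDS linker) RSK1 725–735 peptides, unphosphorylated or phosphorylated, against E. coli-expressed PDZome v2 domains. Soluble lysate was adjusted to ~4 μM, giving 255 domains for the unphosphorylated and 252 for the phosphorylated peptide. Binding intensity (BI) is the fraction of PDZ depleted from the fluid phase. BI 0.2 was the high-confidence threshold.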
# HTRA1 PDZ = HTRA1 PDZ (Homo sapiens, UniProt Q92743); assay: holdup assay; format: binding; settings: ~4 μM PDZ
# How it was run: as §1
# LAP2 PDZ = assay: holdup assay; format: binding, human; settings: ~4 μM PDZ
# How it was run: as §1
# SCRIB-3 PDZ = assay: holdup assay, updated analysis; format: binding, human; settings: weak partner; automated computational protocol
# How it was run: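 The same triplicate holdup datasets (biotinylated RSK1 725–735, unphosphorylated and phosphorylated, vs ~4 μM PDZome lysates) were re-analysed with an updated automated computational protocol. This gave alternative BI values, reported as supplemental values alongside the conventional analysis.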
# NHERF2-2 PDZ = assay: holdup assay; format: binding, human; settings: ~4 μM PDZ
# How it was run: as §1
# SNTA1 PDZ = target: T6, SNTA1 PDZ (Homo sapiens, UniProt Q13424); assay: holdup assay; format: binding; settings: fraction of PDZ depleted; ~4 μM PDZ; biotinylated RSK1_725–735; triplicates
# T6 sequence (Q13424 87-170 limits assumed): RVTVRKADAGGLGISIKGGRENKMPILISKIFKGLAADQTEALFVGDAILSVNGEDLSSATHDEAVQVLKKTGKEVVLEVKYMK
# How it was run: as §1
# GOPC PDZ = GOPC PDZ (Homo sapiens, UniProt Q9HD26); assay: holdup assay; format: binding; settings: fraction of PDZ depleted; ~4 μM PDZ; biotinylated RSK1_725–735; triplicates
# SHROOM2 PDZ = assay: holdup assay; format: binding, human; settings: ~4 μM PDZ
# How it was run: as §1
# DFNB31-3 PDZ = assay: holdup assay; format: binding, human; settings: ~4 μM PDZ
# How it was run: as §1
# LIMK2 PDZ = assay: holdup assay; format: binding, human; settings: ~4 μM PDZ
# How it was run: as §1
# MAGI2-2 PDZ = MAGI2-2 PDZ (Homo sapiens, UniProt Q86UL8); assay: holdup assay; format: binding; settings: ~4 μM PDZ
# How it was run: as §1
# PDZRN4-1 PDZ = target: T7, PDZRN4-1 PDZ (Homo sapiens, UniProt Q6ZMN7); assay: holdup assay; format: binding; settings: fraction of PDZ depleted; ~4 μM PDZ; biotinylated RSK1_725–735; triplicates
# T7 sequence (Q6ZMN7 224-314 limits assumed): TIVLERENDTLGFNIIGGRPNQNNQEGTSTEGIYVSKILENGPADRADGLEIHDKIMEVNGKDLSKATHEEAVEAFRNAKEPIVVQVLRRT
# How it was run: as §2
# GORASP2 PDZ = assay: holdup assay; format: binding, human; settings: ~4 μM PDZ
# How it was run: as §1
# DLG4-2 PDZ = assay: holdup assay; format: binding, human; settings: ~4 μM PDZ
# LNX1 −3 PDZ = assay: holdup assay; format: binding, human; settings: ~4 μM PDZ
# How it was run: as §1
# SNTG2 PDZ = target: T8, SNTG2 PDZ (Homo sapiens, UniProt Q9NY99); assay: holdup assay; format: binding; settings: ~4 μM PDZ
# T8 sequence (Q9NY99 73-156 limits assumed): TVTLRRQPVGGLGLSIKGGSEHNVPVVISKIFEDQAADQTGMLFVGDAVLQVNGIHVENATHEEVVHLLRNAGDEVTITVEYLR
# How it was run: as §1
# GRID2IP-1 PDZ = assay: holdup assay; format: binding, human; settings: ~4 μM PDZ
# How it was run: as §1
# [1] = fraction of PDZ depleted, biotinylated RSK1_725–735, triplicates
# [2] = read-out: KD, estimated, from BI, estimated 17 μM peptide
# Sequence of MAGI2-2 PDZ (Q86UL8 426-510 limits assumed): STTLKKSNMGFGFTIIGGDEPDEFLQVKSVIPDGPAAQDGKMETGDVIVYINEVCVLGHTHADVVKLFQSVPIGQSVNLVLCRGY
# Sequence of HTRA1 PDZ (Q92743 365-467 limits assumed): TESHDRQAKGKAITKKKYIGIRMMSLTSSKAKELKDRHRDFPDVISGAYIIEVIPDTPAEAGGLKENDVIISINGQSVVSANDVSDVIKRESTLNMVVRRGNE
# Sequence of MAGI1-2 PDZ (Q96QZ7 472-554 limits assumed): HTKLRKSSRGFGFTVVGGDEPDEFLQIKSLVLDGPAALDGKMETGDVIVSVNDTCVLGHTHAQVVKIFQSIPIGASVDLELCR
substance,measurement,setting,value
"unphosphorylated RSK1 peptide: C-terminal RSK1 PBM peptide; RSK1_725–735 (holdup, SPR), RSK1_729–735 (direct FP), RSK1_683–735 (competitive FP) ({Biotin-TTDS}-RRVRKLPSTTL)",binding intensity (BI),GORASP1 PDZ; [1],0.01 ± 0.02
same,pKd,GORASP1 PDZ; [2],< 4.00
same,binding intensity (BI),ARHGEF12 PDZ; [1],0.77 ± 0.02
same,pKd,ARHGEF12 PDZ; [2],5.38
same,binding intensity (BI),PPP1R9A PDZ; [1],0.00 ± 0.02
same,pKd,PPP1R9A PDZ; [2],< 4.00
same,binding intensity (BI),SNTB1 PDZ; [1],0.22 ± 0.04
same,pKd,SNTB1 PDZ; [2],4.24
same,binding intensity (BI),MAGI1-2 PDZ; [1],0.43 ± 0.02
same,pKd,MAGI1-2 PDZ; [2],4.69
same,binding intensity (BI),PDZRN3-1 PDZ; [1],0.26 ± 0.01
same,pKd,PDZRN3-1 PDZ; [2],4.34
same,binding intensity (BI),SYNJ2BP PDZ; [1],0.26 ± 0.07
same,pKd,SYNJ2BP PDZ; [2],4.34
same,binding intensity (BI),GRASP PDZ; [1],0.29 ± 0.01
same,pKd,GRASP PDZ; [2],4.41
same,binding intensity (BI),MAST2 PDZ,0.74 ± 0.03
same,binding intensity (BI),MAGI3-2 PDZ,0.28 ± 0.03
same,binding intensity (BI),HTRA1 PDZ; [1],0.44 ± 0.03
same,pKd,HTRA1 PDZ; [2],4.71
same,binding intensity (BI),LAP2 PDZ; [1],−0.02 ± 0.05
same,pKd,LAP2 PDZ; [2],< 4.00
same,interaction partner by updated analysis,SCRIB-3 PDZ,new interaction partners
same,binding intensity (BI),NHERF2-2 PDZ; [1],0.20 ± 0.04
same,pKd,NHERF2-2 PDZ; [2],4.19
same,binding intensity (BI),SNTA1 PDZ,0.31 ± 0.04
same,binding intensity (BI),GOPC PDZ,0.63 ± 0.05
same,binding intensity (BI),SHROOM2 PDZ; [1],0.00 ± 0.01
same,pKd,SHROOM2 PDZ; [2],< 4.00
same,binding intensity (BI),DFNB31-3 PDZ; [1],0.23 ± 0.04
same,pKd,DFNB31-3 PDZ; [2],4.27
same,binding intensity (BI),LIMK2 PDZ; [1],0.01 ± 0.06
same,pKd,LIMK2 PDZ; [2],< 4.00
same,binding intensity (BI),MAGI2-2 PDZ; [1],0.42 ± 0.01
same,pKd,MAGI2-2 PDZ; [2],4.67
same,binding intensity (BI),PDZRN4-1 PDZ,0.51 ± 0.02
same,binding intensity (BI),GORASP2 PDZ; [1],0.41 ± 0.02
same,pKd,GORASP2 PDZ; [2],4.66
same,binding intensity (BI),DLG4-2 PDZ; [1],0.11 ± 0.03
same,pKd,DLG4-2 PDZ; [2],< 4.00
same,binding intensity (BI),LNX1 −3 PDZ; [1],0.04 ± 0.02
same,pKd,LNX1 −3 PDZ; [2],< 4.00
same,binding intensity (BI),SNTG2 PDZ; [1],0.41 ± 0.02
same,pKd,SNTG2 PDZ; [2],4.66
same,binding intensity (BI),GRID2IP-1 PDZ; [1],0.06 ± 0.02
same,pKd,GRID2IP-1 PDZ; [2],< 4.00
